Assay results taken from ChEMBL document CHEMBL4513216, “Probing the Open Global Health Chemical Diversity Library for Multistage-Active Starting Points for Next-Generation Antimalarials” (ACS Infect Dis, 2020).

test: Toxicity liver stage against HepG2, at 10uM; assay type: cell-based; design: test concentration 10 uM, cell line HepG2-A16-CD81EGFP; conditions: human, HepG2-A16-CD81EGFP cells; read-out: INHIBITION
In short: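 Uninfected HepG2-A16-CD81EGFP cells, 3 × 10^3 per well, 1536-well, plated on prespotted compound at 10 μM final, parasite-free screening media added to match infected plates; puromycin 10 μM positive, DMSO 0.5% negative; run in parallel with 48 h PbLuc assay at 37 °C, 5% CO2; viability by CellTiter-Glo luminescence, normalized to controls.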

Row | SMILES | cytotoxicity at 10 µM
1 | COCC(=O)N[C@H](C(=O)NC(C)c1cccc(C)c1C)C(C)C (stereo partly specified) | 5.38%
2 | COc1ccc(C(C)N(C)Cc2c(C(C)(C)C)[nH]c3ncccc23)cc1 (stereo unspecified) | -0.0612%
3 | COCCN(C)C[C@@H]1CN(c2cc(C)nc3ccccc23)C[C@@H]1CO | -1.92%
4 | CN(C)C(=O)C1CSCN1C(=O)CCc1ccco1 (stereo unspecified) | -6.53%
5 | Cc1cc(C2CCCN2Cc2cc(=O)n(C)c(=O)n2C)no1 (stereo unspecified) | -20.6%
6 | Fc1ccc(-c2nc(CNC3CCc4ncnn4C3)co2)cc1 (stereo unspecified) | -4.2%
7 | Cc1ccc(CN2CCC3(CC2)CCN(Cc2ccco2)CC3)cc1 | 2.44%
8 | COc1ccc(CN2C[C@H]3CN(c4cncnc4)C(=O)[C@H]3C2)cc1 | 4.74%
9 | Cc1cc(C[S+]([O-])Cc2ccccc2F)no1 (stereo unspecified) | -3.71%
10 | CCCOc1cc(CNC(=O)Nc2cccc(C(C)=O)c2)ccn1 | -1%
11 | CNc1cncc(C2CCCN2C(=O)c2ccc3c(c2)CCC3)n1 (stereo unspecified) | -15.1%
12 | NC(=O)N1CCCC(c2nc(-c3cccnn3)no2)C1 (stereo unspecified) | -1.31%
13 | Cc1ccc(-c2ncc(CN3CCOC(c4ccco4)C3)s2)o1 (stereo unspecified) | 4.37%
14 | CCN1CCC2(CC1)CN(CCO)c1ccccc12 | -0.173%
15 | CSCc1cc(C(=O)NC2(C#N)CCSC2)ccc1F (stereo unspecified) | -4.59%
16 | O=c1cc(Cn2ccnc2)nc2n1CCCN(Cc1ccco1)C2 | 7.77%
17 | COc1c(C)cnc(CSc2nnc(NC3CC3)s2)c1C | 10.9%
18 | Cc1noc(C)c1-c1nc(N(C)C)ncc1-c1cnccn1 | -22.8%
19 | COCc1nc(C(=O)NS(=O)(=O)c2ccc(C)cc2C)cs1 | -4.35%
20 | CC(c1cncs1)N(C)Cc1ccc(CCC(C)(C)O)cc1 (stereo unspecified) | 4.68%
21 | Cc1nnc2n1CCN(C(=O)c1cc(Br)c(Cl)[nH]1)C2 | -12.7%

Row | SMILES | cytotoxicity at 10 µM
22 | COc1cccc(CNC(C)c2ccc(-n3ccnc3)cc2)c1OC (stereo unspecified) | -35.1%
23 | Fc1ccc(-c2nc(CN3CCCC3Cn3cncn3)co2)cc1 (stereo unspecified) | -8.28%
24 | CN(CCc1ccccc1)Cc1nc(-c2cnccn2)no1 | -0.911%
25 | CC1CCc2nn(CCNC(=O)c3cccs3)c(=O)cc2C1 (stereo unspecified) | 17%
26 | CC1=N[C@@]2(CC[C@@H]3CN(S(=O)(=O)N(C)C)C[C@@H]32)C(=O)N1CC(C)C | 3.16%
27 | Cc1c(CNC(=O)Nc2cccc3c2CCN3C)cnn1C | -1.02%
28 | CCn1nc(C)cc1C(=O)N1CCC(Nc2ccc(C)nn2)CC1 | -4.32%
29 | CN1CC2(CCCN(c3nc(N)nc4c3CCCC4)C2)OC1=O (stereo unspecified) | -0.519%
30 | CCc1cnc(CN(C)C(=O)NC2CCN(CC3CC3)C2)s1 (stereo unspecified) | -3.86%
31 | Fc1ccc(OCCCN2CCOC(Cn3cncn3)C2)cc1 (stereo unspecified) | -1.03%
32 | O=C(O)C1CN(Cc2cnc(C3CCCCC3)nc2)CCO1 (stereo unspecified) | -6.08%
33 | CCn1nc(C)c(CN(CCCOC)Cc2ccccn2)c1C | 5.23%
34 | O=C(CN(Cc1cccnc1)CC1CCCO1)Nc1ccc(F)cc1 (stereo unspecified) | -10.7%
35 | CN1CC(=O)N(c2cccc(F)c2)CC12CCN(Cc1cnn(C)c1)C2 (stereo unspecified) | -5.87%
36 | CS(=O)(=O)N1CCOCC2(CCN(C(=O)c3cccnc3)CC2)C1 | -10.1%
37 | Cc1cc(C)n(CC2CCCN2C(=O)c2ccc3c(c2)nnn3C)n1 (stereo unspecified) | -17.3%
38 | CCNC(=O)c1cnc(Sc2nccn2C)c(Cl)c1 | -49.2%
39 | CNC(=O)[C@@]12CCCN(c3ncccn3)[C@@H]1CN(C)C2 | 12.8%
40 | Cc1cn2nc(N3CCn4c(nnc4C(C)C)C3)sc2n1 | 5.73%
41 | CCCc1nc(C)c(C(=O)NCCn2nc3ccccn3c2=O)s1 | -10.1%
42 | Cc1cc(Br)ccc1CNC(=O)C1(O)CCSCC1 | 8.88%

Row | SMILES | cytotoxicity at 10 µM
43 | CCC(CC)(CC)NC(=O)Nc1nnc(-c2ccccn2)s1 | -2.27%
44 | O=C(CCc1cccc(F)c1F)N1CCN(Cc2ccco2)CC1 | -11.5%
45 | CC(=O)N1CCN(C(=O)c2c(Cl)c3ccccc3n2C)CC1 | 12.5%
46 | CCn1cnnc1CNC(=O)N1CCN(Cc2ccccc2)CC1 | -1.3%
47 | CCNc1cc2c(nn1)CCN(C(=O)Cc1c(C)noc1C)C2 | -8.89%
48 | O=C(c1cccs1)N1C[C@H]2CC[C@@]3(N=C(c4ccccc4)NC3=O)[C@H]2C1 | -9.84%
49 | CN(C(=O)[C@H]1CSCN1C(=O)OC(C)(C)C)C1CC1 | 15.4%
50 | Cc1cc(C2NC(=O)CN2Cc2ccc(Br)cc2)cc(C)c1O (stereo unspecified) | 4.12%
51 | CC(=O)Nc1ccc(CCC2(NC(=O)C3CC3)CCCCC2)cn1 | 13.4%
52 | COCCCNC(=O)NCc1ccc(N2CCOC(C)C2)nc1 (stereo unspecified) | -5.82%
53 | Cc1ccc(F)c2c1CCCN2CC(=O)NC1CCS(=O)(=O)C1 (stereo unspecified) | -11.9%
54 | COC(=O)CCn1ccc(=O)c2cc(OC)ccc21 | 3.88%
55 | Cc1nc(O)cc(CN2C[C@H](NC(=O)C3CCCC3)[C@@H](C3CC3)C2)n1 | -4.7%
56 | Cc1ncsc1C(=O)N1CCC(c2ncncc2-c2ccnc(N)c2)C1 (stereo unspecified) | -0.197%
57 | O=c1c2ccccc2nc2n1C(CSc1ccc(Br)cc1)CN2 (stereo unspecified) | 6.76%
58 | CCCn1c(C)c(CC(=O)NCC(C)O)c2c1CC(C)(C)CC2=O (stereo unspecified) | -7.57%
59 | CNC(=O)CN1CCO[C@H]2CN(CC3CCOCC3)C[C@H]21 | 12.5%
60 | C[C@H](NS(C)(=O)=O)C(=O)NCc1cc(-c2ccco2)n[nH]1 | -8.27%
61 | Cc1ccn2ncc(C(=O)N3CCCC(n4cccn4)C3)c2n1 (stereo unspecified) | -24.3%
62 | Cc1ccc(-c2cc(CNC(=O)N3CCC(N(C)C)CC3)on2)cc1 | -10.8%
63 | NCCn1nc(C2CCN(C(=O)CC3CCCCC3)C2)c2nccnc21 (stereo unspecified) | -0.645%

Row | SMILES | cytotoxicity at 10 µM
64 | Cc1ccoc1C(=O)N1CCNCC1C(=O)NCc1ccncc1 (stereo unspecified) | 6.03%
65 | Cc1ccc(N2C[C@H]3OCC[C@H]3[C@H](C(=O)NCC3CC3)C2)nn1 | -75.7%
66 | COCCN(Cc1cccnc1)S(=O)(=O)c1cc(C)ccc1F | 10.3%
67 | CC(C)CN1C(=O)CO[C@@H]2CN(C(=O)CC(F)(F)F)C[C@H]21 | -1.74%
68 | CN(Cc1ccc([S+](C)[O-])cc1)c1cncc(Br)c1 (stereo unspecified) | 11.7%
69 | CN1CCC(N2CCOC3(CCCC3)C2)C1=O (stereo unspecified) | -6.52%
70 | O=C(NCC1(O)CCC1)NC(c1cc(F)ccc1F)C1CC1 (stereo unspecified) | -4.81%
71 | O=C(Nc1cccc(F)c1)NC1CCN(Cc2ccncc2)CC1 | -9.01%
72 | CS(=O)(=O)c1ccc(NC(=O)N2C[C@H](O)[C@@H](N3CCOCC3)C2)cc1 | -46%
73 | OC1(CNc2cccc(F)c2)CCNCC1 | 5.38%
74 | COc1ccc(-c2nonc2N)cc1 | -7.97%
75 | CCC(=O)NC1CCN(c2cccc(CC)c2)CC1 | -4.16%
76 | CN1CCCC1c1ccc(N2CCOCC2)cn1 (stereo unspecified) | -2.21%
77 | O=C(N1CCC(OCc2ccccn2)CC1)C1(c2ccc(F)cc2)CC1 | 0.178%
78 | CCOc1ccc(C(=O)N2CCCC2Cn2cc(C)cn2)cn1 (stereo unspecified) | -20.2%
79 | COc1ccc(CNC(=O)CNc2cc3c(cc2Cl)OCCO3)cc1 | -0.238%
80 | O=S(=O)(N[C@@H]1CCO[C@]2(CCN(CC3CCOCC3)C2)C1)C1CC1 | -142%
81 | CS(=O)(=O)N1C[C@H](C(=O)Nc2cnccn2)C[C@H]2OCC[C@H]21 | 10.7%
